These results are taken from ChEMBL document CHEMBL3525946, “Species comparison of in vivo P-glycoprotein-mediated brain efflux using mdr1a-deficient rats and mice” (Drug Metab Dispos, 2012).

The nature of data set [1]: Percentage unbound in Crl:NMRI(Han) mouse brain at 1 uM after 5 hrs by equilibrium dialysis method. In kind it is ADME, tissue-based. Put shortly: (§1)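 Equilibrium dialysis (12-14 kDa membrane) of plasma or brain homogenate from naïve male Sprague-Dawley rats or Crl:NMRI(Han) mice. Donor side spiked to 1 µM final; receiver phosphate buffer pH 7.4; 37°C for 5 h. Buffer phase quantified by LC-MS. Brain fu corrected for homogenate dilution to intact tissue. Mean of two independent determinations.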

Data set [2] in a line: Percentage unbound in Crl:NMRI(Han) mouse plasma at 1 uM after 5 hrs by equilibrium dialysis method. The data set is classed as ADME, cell-free. Put shortly: as §1
Data set [3] is described as follows: Total drug level in mdr1a-deficient mouse brain at 4 mg/kg/day administered through continuous minipump treatment for 3 days by UPLC-MS analysis. Particulars: other: continuous minipump, read-out: Drug uptake. In kind it is ADME, organism-based. Summed up: (§2)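 Drug was infused subcutaneously by osmotic minipump for 3 days to steady state, at 1 µl/h in mice and 10 µl/h in rats, with doses derived from body weight and delivery rate. Animals were decapitated. Plasma came from EDTA trunk blood spun at 5000 g for 10 min at 4 °C. Whole brain was homogenised 1:4 in 70% acetonitrile and the supernatant kept. Samples were protein-precipitated with internal standard and analysed by UPLC. n=3-5, mean ± SEM.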

Data set [4] can be described thus: Total plasma concentration in mdr1a-deficient mouse at 4 mg/kg/day administered through continuous minipump treatment for 3 days by UPLC-MS analysis. In kind it is ADME, organism-based. The conditions noted are these: other: continuous minipump. Summed up:
as §2

Data set [5] in a line: Total drug level in mdr1a-deficient rat brain at 5 mg/kg/day administered through continuous minipump treatment for 3 days by UPLC-MS analysis. The data set is classed as ADME, organism-based. Particulars: other: continuous minipump, read-out: Drug uptake. Put shortly:
as §2

Data set [6] in a line: Total brain to plasma partition coefficient of the compound in mdr1a-deficient mouse at 4 mg/kg/day administered through continuous minipump treatment for 3 days. Particulars: other: continuous minipump.
Data set [7] can be described thus: Total plasma concentration in wild type Crl:CF1 mouse expressing Abcb1a mutant at 4 mg/kg/day administered through continuous minipump treatment for 3 days by UPLC-MS analysis. In kind it is ADME, organism-based. Particulars: other: continuous minipump. Put shortly: as §2
Data set [8] is described as follows: Total plasma concentration in wild type Sprague-Dawley rat expressing Abcb1a at 5 mg/kg/day administered through continuous minipump treatment for 3 days by UPLC-MS analysis. The data set is classed as ADME, organism-based. The conditions noted are these: other: continuous minipump. Summed up: as §2
The nature of data set [9]: Total brain to plasma partition coefficient of the compound in wild type Crl:CF1 mouse expressing Abcb1a mutant at 4 mg/kg/day administered through continuous minipump treatment for 3 days. The conditions noted are these: brain and plasma, other: continuous minipump.
Data set [10] in a line: Total drug level in wild type Sprague-Dawley rat brain expressing Abcb1a at 5 mg/kg/day administered through continuous minipump treatment for 3 days by UPLC-MS analysis. In kind it is ADME, organism-based. Particulars: other: continuous minipump, read-out: Drug uptake. Summed up:
as §2

The nature of data set [11]: Percentage unbound in Sprague-Dawley rat brain at 1 uM after 5 hrs by equilibrium dialysis method. The data set is classed as ADME, tissue-based. Summed up: as §1
Data set [12] in a line: Unbound brain to plasma partition coefficient of the compound in mdr1a-deficient rat at 5 mg/kg/day administered through continuous minipump treatment for 3 days. The data set is classed as ADME, organism-based. Particulars: other: continuous minipump, read-out: K(p,uu,brain). Summed up:
(§3)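 Kp,uu = Cbrain,total × fu,brain / Cplasma,total × fu,plasma, using steady-state totals from 3-day subcutaneous minipump infusion. Free fractions came from equilibrium dialysis (12-14 kDa membrane) of naive Sprague-Dawley rat or NMRI mouse plasma or brain homogenate spiked to 1 µM final, against pH 7.4 phosphate buffer for 5 h at 37 °C, read by LC-MS and corrected for brain dilution. fu is the mean of two determinations.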

Data set [13] can be described thus: Unbound brain to plasma partition coefficient of the compound in mdr1a-deficient mouse at 4 mg/kg/day administered through continuous minipump treatment for 3 days. In kind it is ADME, organism-based. Particulars: other: continuous minipump, read-out: K(p,uu,brain). Put shortly: as §3
A short description of data set [14]: Percentage unbound in Sprague-Dawley rat plasma at 1 uM after 5 hrs by equilibrium dialysis method. The data set is classed as ADME, cell-free. Summed up:
as §1

The nature of data set [15]: Total brain to plasma partition coefficient of the compound in wild type Sprague-Dawley rat expressing Abcb1a at 5 mg/kg/day administered through continuous minipump treatment for 3 days. The conditions noted are these: brain and plasma, other: continuous minipump.
A short description of data set [16]: Total brain to plasma partition coefficient of the compound in mdr1a-deficient Sprague-Dawley rat at 5 mg/kg/day administered through continuous minipump treatment for 3 days. The conditions noted are these: brain and plasma, other: continuous minipump.
Data set [17] can be described thus: Total drug level in wild type Crl:CF1 mouse brain expressing Abcb1a mutant at 4 mg/kg/day administered through continuous minipump treatment for 3 days by UPLC-MS analysis. In kind it is ADME, organism-based. Particulars: other: continuous minipump, read-out: Drug uptake. Put shortly: as §2
Data set [18] can be described thus: Unbound brain to plasma partition coefficient of the compound in wild type Sprague-Dawley rat expressing Abcb1a at 5 mg/kg/day administered through continuous minipump treatment for 3 days. In kind it is ADME, organism-based. Particulars: other: continuous minipump, read-out: K(p,uu,brain). Put shortly: as §3
Data set [19] can be described thus: Total plasma concentration in mdr1a-deficient rat at 5 mg/kg/day administered through continuous minipump treatment for 3 days by UPLC-MS analysis. The data set is classed as ADME, organism-based. The conditions noted are these: other: continuous minipump. Put shortly: as §2
Data set [20] can be described thus: Unbound brain to plasma partition coefficient of the compound in wild type Crl:CF1 mouse expressing Abcb1a mutant at 4 mg/kg/day administered through continuous minipump treatment for 3 days. The data set is classed as ADME, organism-based. Particulars: other: continuous minipump, read-out: K(p,uu,brain). Put shortly: as §3
The nature of data set [21]: Total drug level in wild type Sprague-Dawley rat brain expressing Abcb1a at 9 mg/kg/day administered through continuous minipump treatment for 3 days by UPLC-MS analysis. The data set is classed as ADME, organism-based. Particulars: other: continuous minipump, read-out: Drug uptake. Put shortly:
as §2

Data set [22] in a line: Total plasma concentration in wild type Crl:CF1 mouse expressing Abcb1a mutant at 12 mg/kg/day administered through continuous minipump treatment for 3 days by UPLC-MS analysis. The data set is classed as ADME, organism-based. The conditions noted are these: other: continuous minipump. Put shortly:
as §2

Data set [23] in a line: Unbound brain to plasma partition coefficient of the compound in mdr1a-deficient rat at 9 mg/kg/day administered through continuous minipump treatment for 3 days. In kind it is ADME, organism-based. Particulars: other: continuous minipump, read-out: K(p,uu,brain).
A short description of data set [24]: Total brain to plasma partition coefficient of the compound in wild type Crl:CF1 mouse expressing Abcb1a mutant at 12 mg/kg/day administered through continuous minipump treatment for 3 days. The conditions noted are these: brain and plasma, other: continuous minipump. The data set is classed as ADME, organism-based. Summed up: (§4)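 Rats (SD-Abcb1a knockout or wild-type, 350-500 g) or mice (Crl:CF1-Abcb1a mutant or CF-1 background, 25-45 g) received drug by subcutaneous osmotic minipump (pump content as free base) for 3 days to steady state. After decapitation, trunk EDTA plasma and whole brain (homogenised 1:4 in 70% acetonitrile) were assayed by UPLC. Kp = total brain/total plasma concentration. n=3-5, mean ± SEM.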

A short description of data set [25]: Total brain to plasma partition coefficient of the compound in wild type Sprague-Dawley rat expressing Abcb1a at 9 mg/kg/day administered through continuous minipump treatment for 3 days. The data set is classed as ADME, organism-based. Particulars: brain and plasma, other: continuous minipump.
Data set [26] can be described thus: Unbound brain to plasma partition coefficient of the compound in wild type Sprague-Dawley rat expressing Abcb1a at 9 mg/kg/day administered through continuous minipump treatment for 3 days. The data set is classed as ADME, organism-based. Particulars: other: continuous minipump, read-out: K(p,uu,brain).
Data set [27] can be described thus: Unbound brain to plasma partition coefficient of the compound in wild type Crl:CF1 mouse expressing Abcb1a mutant at 12 mg/kg/day administered through continuous minipump treatment for 3 days. In kind it is ADME, organism-based. The conditions noted are these: other: continuous minipump, read-out: K(p,uu,brain). Summed up:
as §3

Data set [28] in a line: Total plasma concentration in wild type Sprague-Dawley rat expressing Abcb1a at 9 mg/kg/day administered through continuous minipump treatment for 3 days by UPLC-MS analysis. The data set is classed as ADME, organism-based. The conditions noted are these: other: continuous minipump. Summed up: as §2
Data set [29] is described as follows: Total brain to plasma partition coefficient of the compound in mdr1a-deficient rat at 9 mg/kg/day administered through continuous minipump treatment for 3 days. In kind it is ADME, organism-based. Particulars: brain and plasma, other: continuous minipump.
Data set [30] is described as follows: Total drug level in wild type Crl:CF1 mouse brain expressing Abcb1a mutant at 12 mg/kg/day administered through continuous minipump treatment for 3 days by UPLC-MS analysis. The data set is classed as ADME, organism-based. The conditions noted are these: other: continuous minipump, read-out: Drug uptake. Put shortly:
as §2

Data set [31] in a line: Total plasma concentration in mdr1a-deficient mouse at 12 mg/kg/day administered through continuous minipump treatment for 3 days by UPLC-MS analysis. In kind it is ADME, organism-based. Particulars: other: continuous minipump. Put shortly: as §2
A short description of data set [32]: Total plasma concentration in mdr1a-deficient rat at 9 mg/kg/day administered through continuous minipump treatment for 3 days by UPLC-MS analysis. The data set is classed as ADME, organism-based. The conditions noted are these: other: continuous minipump. Put shortly:
as §2

Data set [33] in a line: Total brain to plasma partition coefficient of the compound in mdr1a-deficient mouse at 12 mg/kg/day administered through continuous minipump treatment for 3 days. Particulars: other: continuous minipump. The data set is classed as ADME, organism-based. Put shortly: as §4
Data set [34] is described as follows: Total drug level in mdr1a-deficient rat brain at 9 mg/kg/day administered through continuous minipump treatment for 3 days by UPLC-MS analysis. In kind it is ADME, organism-based. The conditions noted are these: other: continuous minipump, read-out: Drug uptake. Summed up: as §2
A short description of data set [35]: Unbound brain to plasma partition coefficient of the compound in mdr1a-deficient mouse at 12 mg/kg/day administered through continuous minipump treatment for 3 days. In kind it is ADME, organism-based. The conditions noted are these: other: continuous minipump, read-out: K(p,uu,brain). Summed up: as §3
Data set [36] is described as follows: Total drug level in mdr1a-deficient mouse brain at 12 mg/kg/day administered through continuous minipump treatment for 3 days by UPLC-MS analysis. The data set is classed as ADME, organism-based. The conditions noted are these: other: continuous minipump, read-out: Drug uptake. Summed up:
as §2

For the compound `Cc1nc2n(c(=O)c1CCN1CCC(c3noc4cc(F)ccc34)CC1)CCCC2` [RISPERIDONE], the fraction unbound at 5 h, 1 µM in data set [1] came out at 0.058; in data set [2] it was 0.27; in data set [11] it was 0.09; in [14] it was 0.11. The concentration at 72 h was found to be 149 ng/g in data set [3]; 0.04 µg/mL in data set [4]; 295 ng/g in [5]; 0.043 µg/mL in [7]; 0.194 µg/mL in [8]; 41 ng/g in [10]. In addition, the concentration at 72 h in data set [17] was determined as 21 ng/g; in data set [19], 0.168 µg/mL. The Kp at 72 h in data set [6] amounted to 3.8; in data set [9], 0.52; in data set [15], 0.22; in data set [16], 1.9. Also, the Kp uu at 72 h in [12] worked out at 1.4; in data set [13], 0.81; in [18] it was 0.17; in [20] it was 0.11.
`COc1ccc(C(CN(C)C)C2(O)CCCCC2)cc1.Cl` (stereo not given) [VENLAFAXINE HYDROCHLORIDE]: the fraction unbound at 5 h, 1 µM in data set [1] is 0.18; in data set [2], > 0.99; in data set [11], 0.092; in data set [14], 0.64. Besides, the concentration at 72 h was found to be 158 ng/g in data set [21]; 0.085 µg/mL in data set [22]; 0.05 µg/mL in data set [28]; 403 ng/g in data set [30]; 0.105 µg/mL in data set [31]; 0.063 µg/mL in data set [32]. Also, the concentration at 72 h in data set [34] came to 389 ng/g; in data set [36], 828 ng/g. The Kp uu at 72 h in data set [23] came to 0.89; in data set [26], 0.45; in [27], 0.86; in data set [35] it was 1.4. Besides, the Kp at 72 h was 4.7 in data set [24], 3.3 in data set [25], 6.3 in [29] and 8.3 in data set [33].
